# Results as given in ChEMBL document CHEMBL1123776, “Solid-phase synthesis and biological properties of psi [CH2NH] pseudopeptide analogues of a highly potent somatostatin octapeptide” (1987).
# Tests used:
# Rattus norvegicus [1] = species on record: Rattus norvegicus; test: Ability to inhibit growth hormone release in vitro in cultured rat anterior pituitary cells; format: functional, Pituitary gland cell
# Outline: (§1)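 Primary cultures of male rat anterior pituitary cells were kept for 4 days and then exposed to peptide. GH in the medium was measured by radioimmunoassay. The EC50 (50% inhibition of GH secretion) was fitted with ALLFIT. Potency was expressed as the ratio to the EC50 of tetradecapeptide SRIF as reference standard.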
# Rattus norvegicus [2] = test: Ability to inhibit growth hormone release in vivo in sodium pentobarbital anesthetized rats; format: functional
# Outline: (§2)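 Male Sprague-Dawley rats anesthetized with sodium pentobarbital were given peptide, with saline and tetradecapeptide SRIF controls, at doses of 0.003–10 µg/100 g BW. Plasma GH was measured by radioimmunoassay. Values are mean ± SEM, with the number of rats per group given.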
# Rattus norvegicus [3] = species on record: Rattus norvegicus; test: Activity is measured as concentration producing 50% inhibition of growth hormone secretion in rats; format: functional; outline: as §1
# Rattus norvegicus [4] = test: Ability to inhibit growth hormone release in the anesthetized rats measured as plasma growth hormone at a dose of 0.1 ug/100 g BW; format: functional, organism-based; outline: as §2
# Rattus norvegicus [5] = test: Ability to inhibit growth hormone release in the anesthetized rats measured as plasma growth hormone at a dose of 10 ug/100 g BW; format: functional, organism-based; outline: as §2
# Rattus norvegicus [6] = test: Ability to inhibit growth hormone release in the anesthetized rats measured as plasma growth hormone at a dose of 1 ug/100 g BW; format: functional, organism-based; outline: as §2
# Rattus norvegicus [7] = test: Ability to inhibit growth hormone release in the anesthetized rats measured as plasma growth hormone at a dose of 0.09 ug/100 g BW; format: functional, organism-based; outline: as §2
# Rattus norvegicus [8] = test: Ability to inhibit growth hormone release in the anesthetized rats measured as plasma growth hormone at a dose of 0.03 ug/100 g BW; format: functional, organism-based; outline: as §2
# Rattus norvegicus [9] = test: Ability to inhibit growth hormone release in the anesthetized rats measured as plasma growth hormone at a dose of 10 ug/100 g; format: functional, organism-based; outline: as §2
# Rattus norvegicus [10] = test: Ability to inhibit growth hormone release in the anesthetized rats measured as plasma growth hormone at a dose of 0.6 ug/100 g BW; format: functional, organism-based; outline: as §2
# Rattus norvegicus [11] = test: Ability to inhibit growth hormone release in the anesthetized rats measured as plasma growth hormone at a dose of 0.2 ug/100 g BW; format: functional, organism-based; outline: as §2
# Rattus norvegicus [12] = test: Ability to inhibit growth hormone release in the anesthetized rats measured as plasma growth hormone at a dose of 0.01 ug/100 g BW; format: functional, organism-based; outline: as §2
# Rattus norvegicus [13] = test: Ability to inhibit growth hormone release in the anesthetized rats measured as plasma growth hormone ata dose of 0.01 ug/100 g BW; format: functional, organism-based; outline: as §2
smiles,measurement,setting,value
CC(C)[C@@H]1NC(=O)[C@H](CCCCN)NC[C@@H](Cc2c[nH]c3ccccc23)NC(=O)[C@H](Cc2ccc(O)cc2)NC(=O)[C@@H](NC(=O)[C@H](N)Cc2ccccc2)CSSC[C@@H](C(=O)N[C@H](C(N)=O)[C@@H](C)O)NC1=O,Potency,Rattus norvegicus [1],0.03%
same,Potency,Rattus norvegicus [2],2%
same,ED50,Rattus norvegicus [3],190 nM
CC(C)[C@@H]1CN[C@H](C(=O)N[C@H](C(N)=O)[C@@H](C)O)CSSC[C@H](NC(=O)[C@H](N)Cc2ccccc2)C(=O)N[C@@H](Cc2ccc(O)cc2)C(=O)N[C@H](Cc2c[nH]c3ccccc23)C(=O)N[C@@H](CCCCN)C(=O)N1,Potency,Rattus norvegicus [1],0.02%
same,Potency,Rattus norvegicus [2],2%
same,ED50,Rattus norvegicus [3],350 nM
CC(C)[C@H]1NC(=O)[C@H](CCCCN)NC(=O)[C@@H](Cc2c[nH]c3ccccc23)NC[C@H](Cc2ccc(O)cc2)NC(=O)[C@@H](NC(=O)[C@@H](N)Cc2ccccc2)CSSC[C@H](C(=O)N[C@H](C(N)=O)[C@@H](C)O)NC1=O,Plasma GH,Rattus norvegicus [4],307 ng/mL
same,Plasma GH,Rattus norvegicus [5],137 ng/mL
same,Plasma GH,Rattus norvegicus [6],176 ng/mL
CC(C)[C@@H]1NC(=O)[C@H](CCCCN)NC(=O)[C@@H](Cc2c[nH]c3ccccc23)NC[C@H](Cc2ccc(O)cc2)NC(=O)[C@@H](NC(=O)[C@H](N)Cc2ccccc2)CSSC[C@@H](C(=O)N[C@H](C(N)=O)[C@@H](C)O)NC1=O,Potency,Rattus norvegicus [1],0.68%
same,Potency,Rattus norvegicus [2],20%
same,ED50,Rattus norvegicus [3],9.1 nM
CC(C)[C@@H]1NC(=O)[C@H](CCCCN)NC(=O)[C@@H](Cc2c[nH]c3ccccc23)NC(=O)[C@H](Cc2ccc(O)cc2)NC(=O)[C@@H](NC(=O)[C@H](N)Cc2ccccc2)CSSC[C@H](CN[C@H](C(N)=O)[C@@H](C)O)NC1=O,Potency,Rattus norvegicus [1],0.41%
same,Potency,Rattus norvegicus [2],73%
same,ED50,Rattus norvegicus [3],15 nM
CC(C)[C@H]1NC(=O)[C@H](CCCCN)NC[C@@H](Cc2c[nH]c3ccccc23)NC(=O)[C@H](Cc2ccc(O)cc2)NC(=O)[C@@H](NC(=O)[C@@H](N)Cc2ccccc2)CSSC[C@H](C(=O)N[C@H](C(N)=O)[C@@H](C)O)NC1=O,Plasma GH,Rattus norvegicus [4],325 ng/mL
same,Plasma GH,Rattus norvegicus [5],265 ng/mL
same,Plasma GH,Rattus norvegicus [6],348 ng/mL
CC(C)[C@H]1NC[C@H](CCCCN)NC(=O)[C@@H](Cc2c[nH]c3ccccc23)NC(=O)[C@H](Cc2ccc(O)cc2)NC(=O)[C@@H](NC(=O)[C@@H](N)Cc2ccccc2)CSSC[C@H](C(=O)N[C@H](C(N)=O)[C@@H](C)O)NC1=O,Plasma GH,Rattus norvegicus [7],120 ng/mL
same,Plasma GH,Rattus norvegicus [8],174 ng/mL
CC(C)[C@@H]1NC[C@H](CCCCN)NC(=O)[C@@H](Cc2c[nH]c3ccccc23)NC(=O)[C@H](Cc2ccc(O)cc2)NC[C@@H](NC(=O)[C@H](N)Cc2ccccc2)CSSC[C@@H](C(=O)N[C@H](C(N)=O)[C@@H](C)O)NC1=O,Potency,Rattus norvegicus [1],0.98%
same,Potency,Rattus norvegicus [2],65%
same,ED50,Rattus norvegicus [3],6.3 nM
CC(C)[C@@H]1NC[C@H](CCCCN)NC(=O)[C@@H](Cc2c[nH]c3ccccc23)NC(=O)[C@H](Cc2ccc(O)cc2)NC(=O)[C@@H](NC(=O)[C@H](N)Cc2ccccc2)CSSC[C@@H](C(=O)N[C@H](C(N)=O)[C@@H](C)O)NC1=O,Potency,Rattus norvegicus [1],67.27%
same,Potency,Rattus norvegicus [2],434%
same,ED50,Rattus norvegicus [3],0.092 nM
CC(C)[C@@H]1CN[C@@H](C(=O)N[C@H](C(N)=O)[C@@H](C)O)CSSC[C@H](NC(=O)[C@@H](N)Cc2ccccc2)C(=O)N[C@@H](Cc2ccc(O)cc2)C(=O)N[C@H](Cc2c[nH]c3ccccc23)C(=O)N[C@@H](CCCCN)C(=O)N1,Plasma GH,Rattus norvegicus [4],381 ng/mL
same,Plasma GH,Rattus norvegicus [5],225 ng/mL
same,Plasma GH,Rattus norvegicus [6],266 ng/mL
CC(C)[C@@H]1CN[C@H](C(=O)N[C@H](C(N)=O)[C@@H](C)O)CSSC[C@H](NC(=O)[C@H](N)Cc2ccccc2)C(=O)N[C@@H](Cc2ccc(O)cc2)C(=O)N[C@H](Cc2c[nH]c3ccccc23)CN[C@@H](CCCCN)C(=O)N1,Potency,Rattus norvegicus [1],<0.001%
same,Potency,Rattus norvegicus [2],2%
same,ED50,Rattus norvegicus [3],>1000 nM
CC(C)[C@@H]1CN[C@@H](C(=O)N[C@H](C(N)=O)[C@@H](C)O)CSSC[C@H](NC(=O)[C@@H](N)Cc2ccccc2)C(=O)N[C@@H](Cc2ccc(O)cc2)C(=O)N[C@H](Cc2c[nH]c3ccccc23)CN[C@@H](CCCCN)C(=O)N1,Plasma GH,Rattus norvegicus [4],509 ng/mL
same,Plasma GH,Rattus norvegicus [6],393 ng/mL
same,Plasma GH,Rattus norvegicus [9],325 ng/mL
CC(C)[C@H]1NC(=O)[C@H](CCCCN)NC(=O)[C@@H](Cc2c[nH]c3ccccc23)NC(=O)[C@H](Cc2ccc(O)cc2)NC(=O)[C@@H](NC(=O)[C@@H](N)Cc2ccccc2)CSSC[C@H](CN[C@H](C(N)=O)[C@@H](C)O)NC1=O,Plasma GH,Rattus norvegicus [10],156 ng/mL
same,Plasma GH,Rattus norvegicus [11],248 ng/mL
CC(C)[C@@H]1NC(=O)[C@H](CCCCN)NC(=O)[C@@H](Cc2c[nH]c3ccccc23)NC(=O)[C@H](Cc2ccc(O)cc2)NC[C@@H](NC(=O)[C@H](N)Cc2ccccc2)CSSC[C@@H](C(=O)N[C@H](C(N)=O)[C@@H](C)O)NC1=O,Potency,Rattus norvegicus [1],17.43%
same,Potency,Rattus norvegicus [2],1960%
same,ED50,Rattus norvegicus [3],0.35 nM
CC(C)[C@@H]1NC(=O)[C@H](CCCCN)NC(=O)[C@@H](Cc2c[nH]c3ccccc23)NC(=O)[C@H](Cc2ccc(O)cc2)NC(=O)[C@@H](NC[C@@H](N)Cc2ccccc2)CSSC[C@@H](C(=O)N[C@H](C(N)=O)[C@@H](C)O)NC1=O,Potency,Rattus norvegicus [1],1.01%
same,Potency,Rattus norvegicus [2],160%
same,ED50,Rattus norvegicus [3],6.1 nM
CC(C)[C@H]1NC(=O)[C@H](CCCCN)NC(=O)[C@@H](Cc2c[nH]c3ccccc23)NC(=O)[C@H](Cc2ccc(O)cc2)NC[C@@H](NC(=O)[C@@H](N)Cc2ccccc2)CSSC[C@H](C(=O)N[C@H](C(N)=O)[C@@H](C)O)NC1=O,Plasma GH,Rattus norvegicus [12],146 ng/mL
same,Plasma GH,Rattus norvegicus [8],98 ng/mL
CC(C)[C@H]1NC(=O)[C@H](CCCCN)NC(=O)[C@@H](Cc2c[nH]c3ccccc23)NC(=O)[C@H](Cc2ccc(O)cc2)NC(=O)[C@@H](NC[C@@H](N)Cc2ccccc2)CSSC[C@H](C(=O)N[C@H](C(N)=O)[C@@H](C)O)NC1=O,Plasma GH,Rattus norvegicus [10],90 ng/mL
same,Plasma GH,Rattus norvegicus [11],185 ng/mL
CC(C)[C@H]1NC[C@H](CCCCN)NC(=O)[C@@H](Cc2c[nH]c3ccccc23)NC(=O)[C@H](Cc2ccc(O)cc2)NC[C@@H](NC(=O)[C@@H](N)Cc2ccc3ccccc3c2)CSSC[C@H](C(=O)N[C@H](C(N)=O)[C@@H](C)O)NC1=O,Plasma GH,Rattus norvegicus [4],291 ng/mL
same,Plasma GH,Rattus norvegicus [6],133 ng/mL
same,Plasma GH,Rattus norvegicus [13],433 ng/mL
CC(C)[C@@H]1NC[C@H](CCCCN)NC(=O)[C@@H](Cc2c[nH]c3ccccc23)NC(=O)[C@H](Cc2ccc(O)cc2)NC[C@@H](NC(=O)[C@H](N)Cc2ccc3ccccc3c2)CSSC[C@@H](C(=O)N[C@H](C(N)=O)[C@@H](C)O)NC1=O,Potency,Rattus norvegicus [1],3.44%
same,Potency,Rattus norvegicus [2],50%
same,ED50,Rattus norvegicus [3],1.8 nM
CC(C)[C@H]1NC[C@H](CCCCN)NC(=O)[C@@H](Cc2c[nH]c3ccccc23)NC(=O)[C@H](Cc2ccc(O)cc2)NC[C@@H](NC(=O)[C@@H](N)Cc2ccccc2)CSSC[C@H](C(=O)N[C@H](C(N)=O)[C@@H](C)O)NC1=O,Plasma GH,Rattus norvegicus [4],250 ng/mL
same,Plasma GH,Rattus norvegicus [6],124 ng/mL
same,Plasma GH,Rattus norvegicus [12],258 ng/mL
